Measurements taken from ChEMBL document CHEMBL1147441, “A new series of potent oxindole inhibitors of CDK2” (Bioorg Med Chem Lett, 2004).
Each block holds one molecule with its values, some of them ahead of it.

Columns and labels:
SW480 [1] = test: In vitro inhibition of SW480 (human colon cancer) cell proliferation.; type: functional, cell-based
Method in brief: (§1)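 MTT-based proliferation assay run on tumour cells. IC50 values were taken from a single experiment.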

MDA-MB-435 = test: In vitro inhibition of MDA MB 435 (human breast cancer) cell proliferation.; type: functional, cell-based; method in brief: as §1
[2] = biological target: Cyclin-dependent kinase 2/cyclin E (Homo sapiens, UniProt P24941); test: In vitro inhibition of recombinant Cyclin Dependent Kinase-2/Cyclin E.; type: protein-complex assay
SW480 [3] = test: Percent inhibition of SW480 cell growth in sub G0 phase at 92 nm concentration in FACS cell cycle after 4 hr of treatment; type: functional, Homo sapiens
Method in brief: (§2)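 SW480 cells were exposed to compound for 4, 16 or 24 h. Cells were fixed in 70% ethanol, pelleted for 1 min at 3000g at 25 °C and washed once in PBS. They were then treated with ribonuclease for 15 min at 37 °C and stained with propidium iodide for 30 min at room temperature. Flow cytometry gave the % of cells in G0-G1, S, G2-M and subG0, and the G2/G1 ratio.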

SW480 [4] = test: Percent inhibition of SW480 cell growth in G2-M phase at 270 nm concentration in FACS cell cycle after 4 hr of treatment; type: functional, Homo sapiens; method in brief: as §2
SW480 [5] = test: Percent inhibition of SW480 cell growth in G0-G1 phase at 92 nm concentration in FACS cell cycle after 16 hr of treatment; type: functional, Homo sapiens; method in brief: as §2
SW480 [6] = test: Percent inhibition of SW480 cell growth in sub G0 phase at 0 nm concentration in FACS cell cycle after 4 hr of treatment; type: functional, Homo sapiens; method in brief: as §2
SW480 [7] = test: Percent inhibition of SW480 cell growth in S phase at 270 nm concentration in FACS cell cycle after 4 hr of treatment; type: functional, Homo sapiens; method in brief: as §2
[8] = Inhibition ratio of G2 and G1 phase cellular fractions of SW480 cells treated with compound at 92 nM concentration at 24 h; type: functional; method in brief: as §2
SW480 [9] = test: Percent inhibition of SW480 cell growth in G2-M phase at 270 nm concentration in FACS cell cycle after 24 h of treatment; type: functional, Homo sapiens; method in brief: as §2
SW480 [10] = test: Percent inhibition of SW480 cell growth in sub G0 phase at 0 nm concentration in FACS cell cycle after 16 hr of treatment; type: functional, Homo sapiens; method in brief: as §2
SW480 [11] = test: Percent inhibition of SW480 cell growth in G2-M phase at 0 nm concentration in FACS cell cycle after 24 hr of treatment; type: functional, Homo sapiens; method in brief: as §2
SW480 [12] = test: Percent inhibition of SW480 cell growth in sub G0 phase at 270 nm concentration in FACS cell cycle after 24 h of treatment; type: functional, Homo sapiens; method in brief: as §2
SW480 [13] = test: Percent inhibition of SW480 cell growth in sub G0 phase at 270 nm concentration in FACS cell cycle after 16 hr of treatment; type: functional, Homo sapiens; method in brief: as §2
SW480 [14] = test: Percent inhibition of SW480 cell growth in G2-M phase at 0 nm concentration in FACS cell cycle after 4 hr of treatment; type: functional, Homo sapiens; method in brief: as §2
SW480 [15] = test: Percent inhibition of SW480 cell growth in sub G0 phase at 270 nm concentration in FACS cell cycle after 4 hr of treatment; type: functional, Homo sapiens; method in brief: as §2
SW480 [16] = test: Percent inhibition of SW480 cell growth in G0-G1 phase at 270 nm concentration in FACS cell cycle after 4 hr of treatment; type: functional, Homo sapiens; method in brief: as §2
SW480 [17] = test: Percent inhibition of SW480 cell growth in G2-M phase at 270 nm concentration in FACS cell cycle after 16 hr of treatment; type: functional, Homo sapiens; method in brief: as §2
[18] = Inhibition ratio of G2 and G1 phase cellular fractions of SW480 cells treated with compound at 270 nM concentration at 16 h; type: functional; method in brief: as §2
SW480 [19] = test: Percent inhibition of SW480 cell growth in G2-M phase at 92 nm concentration in FACS cell cycle after 16 hr of treatment; type: functional, Homo sapiens; method in brief: as §2
SW480 [20] = test: Percent inhibition of SW480 cell growth in G2-M phase at 92 nm concentration in FACS cell cycle after 4 hr of treatment; type: functional, Homo sapiens; method in brief: as §2
[21] = Inhibition ratio of G2 and G1 phase cellular fractions of SW480 cells treated with compound at 92 nM concentration at 16 h; type: functional; method in brief: as §2
[22] = Inhibition ratio of G2 and G1 phase cellular fractions of SW480 cells treated with compound at 270 nM concentration at 24 h; type: functional; method in brief: as §2
SW480 [23] = test: Percent inhibition of SW480 cell growth in G0-G1 phase at 92 nm concentration in FACS cell cycle after 24 hr of treatment; type: functional, Homo sapiens; method in brief: as §2
SW480 [24] = test: Percent inhibition of SW480 cell growth in G0-G1 phase at 0 nm concentration in FACS cell cycle after 24 hr of treatment; type: functional, Homo sapiens; method in brief: as §2
SW480 [25] = test: Percent inhibition of SW480 cell growth in G0-G1 phase at 270 nm concentration in FACS cell cycle after 16 hr of treatment; type: functional, Homo sapiens; method in brief: as §2
SW480 [26] = test: Percent inhibition of SW480 cell growth in S phase at 0 nm concentration in FACS cell cycle after 4 h of treatment; type: functional, Homo sapiens; method in brief: as §2
SW480 [27] = test: Percent inhibition of SW480 cell growth in S phase at 0 nm concentration in FACS cell cycle after 16 hr of treatment; type: functional, Homo sapiens; method in brief: as §2
SW480 [28] = test: Percent inhibition of SW480 cell growth in sub G0 phase at 92 nm concentration in FACS cell cycle after 24 hr of treatment; type: functional, Homo sapiens; method in brief: as §2
[29] = Inhibition ratio of G2 and G1 phase cellular fractions of SW480 cells treated with compound at 0 nM concentration at 24 h; type: functional; method in brief: as §2
SW480 [30] = test: Percent inhibition of SW480 cell growth in S phase at 0 nm concentration in FACS cell cycle after 24 hr of treatment; type: functional, Homo sapiens; method in brief: as §2
SW480 [31] = test: Percent inhibition of SW480 cell growth in G2-M phase at 92 nm concentration in FACS cell cycle after 24 hr of treatment; type: functional, Homo sapiens; method in brief: as §2
SW480 [32] = test: Percent inhibition of SW480 cell growth in G0-G1 phase at 270 nm concentration in FACS cell cycle after 24 hr of treatment; type: functional, Homo sapiens; method in brief: as §2
SW480 [33] = test: Percent inhibition of SW480 cell growth in S phase at 92 nm concentration in FACS cell cycle after 4 hr of treatment; type: functional, Homo sapiens; method in brief: as §2
SW480 [34] = test: Percent inhibition of SW480 cell growth in S phase at 92 nm concentration in FACS cell cycle after 24 hr of treatment; type: functional, Homo sapiens; method in brief: as §2
SW480 [35] = test: Percent inhibition of SW480 cell growth in G0-G1 phase at 0 nm concentration in FACS cell cycle after 4 hr of treatment; type: functional, Homo sapiens; method in brief: as §2
SW480 [36] = test: Percent inhibition of SW480 cell growth in G0-G1 phase at 92 nm concentration in FACS cell cycle after 4 hr of treatment; type: functional, Homo sapiens; method in brief: as §2
SW480 [37] = test: Percent inhibition of SW480 cell growth in S phase at 270 nm concentration in FACS cell cycle after 16 hr of treatment; type: functional, Homo sapiens; method in brief: as §2
SW480 [38] = test: Percent inhibition of SW480 cell growth in sub G0 phase at 92 nm concentration in FACS cell cycle after 16 h of treatment; type: functional, Homo sapiens; method in brief: as §2
[39] = Inhibition ratio of G2 and G1 phase cellular fractions of SW480 cells treated with compound at 0 nM concentration at 16 h; type: functional; method in brief: as §2
SW480 [40] = test: Percent inhibition of SW480 cell growth in sub G0 phase at 0 nm concentration in FACS cell cycle after 24 hr of treatment; type: functional, Homo sapiens; method in brief: as §2
SW480 [41] = test: Percent inhibition of SW480 cell growth in G2-M phase at 0 nm concentration in FACS cell cycle after 16 hr of treatment; type: functional, Homo sapiens; method in brief: as §2
[42] = Inhibition ratio of G2 and G1 phase cellular fractions of SW480 cells treated with compound at 270 nM concentration at 4 h; type: functional; method in brief: as §2
SW480 [43] = test: Percent inhibition of SW480 cell growth in G0-G1 phase at 0 nm concentration in FACS cell cycle after 16 hr of treatment; type: functional, Homo sapiens; method in brief: as §2
[44] = Inhibition ratio of G2 and G1 phase cellular fractions of SW480 cells treated with compound at 92 nM concentration at 4 h; type: functional; method in brief: as §2
[45] = Inhibition ratio of G2 and G1 phase cellular fractions of SW480 cells treated with compound at 0 nM concentration at 4 h; type: functional; method in brief: as §2
SW480 [46] = test: Percent inhibition of SW480 cell growth in S phase at 92 nm concentration in FACS cell cycle after 16 hr of treatment; type: functional, Homo sapiens; method in brief: as §2
SW480 [47] = test: Percent inhibition of SW480 cell growth in S phase at 270 nm concentration in FACS cell cycle after 24 hr of treatment; type: functional, Homo sapiens; method in brief: as §2

IC50 (SW480 [1]): 100 nM
IC50 (MDA-MB-435): 349 nM
IC50 [2]: 8 nM
Structure (SMILES): CN[C@H](C#Cc1c(F)ccc2c1/C(=C/c1[nH]ccc1OC)C(=O)N2)CO

IC50 (SW480 [1]): 270 nM
IC50 (MDA-MB-435): 320 nM
IC50 [2]: 3 nM
Structure (SMILES): COc1cc[nH]c1/C=C1\C(=O)Nc2ccc(F)c(C#C[C@H](N)CO)c21

The remaining lines, values behind:

Structure (SMILES): COc1cc[nH]c1/C=C1\C(=O)Nc2ccc(F)c(C#C[C@H](CO)NCCO)c21
IC50 (SW480 [1]): 967 nM
IC50 (MDA-MB-435): 1270 nM
IC50 [2]: 95 nM

Structure (SMILES): COc1cc[nH]c1/C=C1/C(=O)Nc2ccc(F)cc21
IC50 (MDA-MB-435): > 30000 nM
IC50 [2]: 847 nM

Structure (SMILES): COc1cc[nH]c1/C=C1\C(=O)Nc2ccc(F)c(C#CC3(O)CCOCC3)c21
IC50 (SW480 [1]): 290 nM
IC50 (MDA-MB-435): 600 nM
IC50 [2]: 4 nM

Structure (SMILES): COc1cc[nH]c1/C=C1\C(=O)Nc2ccc(F)c(C#CC3(O)CCNCC3)c21.Cl
SubG0 (SW480 [3]): 11.17%
G2/M (SW480 [4]): 21.8%
G0/G1 (SW480 [5]): 55.84%
SubG0 (SW480 [6]): 13.29%
S (SW480 [7]): 34.26%
Ratio [8]: 1.96%
IC50 (SW480 [1]): 92 nM
G2/M (SW480 [9]): 35.45%
SubG0 (SW480 [10]): 11.29%
G2/M (SW480 [11]): 14.89%
SubG0 (SW480 [12]): 46.86%
SubG0 (SW480 [13]): 43.52%
G2/M (SW480 [14]): 18.42%
SubG0 (SW480 [15]): 14.47%
G0/G1 (SW480 [16]): 43.9%
G2/M (SW480 [17]): 38.44%
IC50 (MDA-MB-435): 110 nM
Ratio [18]: 1.94%
G2/M (SW480 [19]): 15.72%
G2/M (SW480 [20]): 18.36%
Ratio [21]: 1.96%
Ratio [22]: 1.94%
G0/G1 (SW480 [23]): 54.68%
G0/G1 (SW480 [24]): 52.41%
G0/G1 (SW480 [25]): 47.74%
S (SW480 [26]): 32.33%
S (SW480 [27]): 38.61%
SubG0 (SW480 [28]): 11.67%
Ratio [29]: 1.95%
S (SW480 [30]): 32.7%
G2/M (SW480 [31]): 15.16%
G0/G1 (SW480 [32]): 50%
S (SW480 [33]): 29.14%
S (SW480 [34]): 30.15%
G0/G1 (SW480 [35]): 49.25%
G0/G1 (SW480 [36]): 52.49%
S (SW480 [37]): 13.82%
SubG0 (SW480 [38]): 13.52%
Ratio [39]: 1.95%
SubG0 (SW480 [40]): 11.85%
G2/M (SW480 [41]): 14.84%
Ratio [42]: 1.95%
G0/G1 (SW480 [43]): 46.55%
Ratio [44]: 1.95%
Ratio [45]: 1.94%
IC50 [2]: 6 nM
S (SW480 [46]): 28.43%
S (SW480 [47]): 14.54%
